pIC50: −log10 of the molar value. Values belong to the compound of their own block, whether it stands above or below them. Calls of active or inactive are those of the source. The calls are words filed in the database; no cut-off is given here.
Experiments:
[1] = molecular target: T1, Leucyl-cystinyl aminopeptidase (Homo sapiens, UniProt Q9UIQ6); test: Inhibition of human recombinant IRAP expressed in baculovirus infected cabbage looper ovary Hi5 cells using L-leucine-7-amido-4-methyl coumarin as substrate up to 100 uM after 5 to 10 mins by fluorescence assay; details: BTI-TN-5B1-4
T1 sequence (Q9UIQ6 whole entry): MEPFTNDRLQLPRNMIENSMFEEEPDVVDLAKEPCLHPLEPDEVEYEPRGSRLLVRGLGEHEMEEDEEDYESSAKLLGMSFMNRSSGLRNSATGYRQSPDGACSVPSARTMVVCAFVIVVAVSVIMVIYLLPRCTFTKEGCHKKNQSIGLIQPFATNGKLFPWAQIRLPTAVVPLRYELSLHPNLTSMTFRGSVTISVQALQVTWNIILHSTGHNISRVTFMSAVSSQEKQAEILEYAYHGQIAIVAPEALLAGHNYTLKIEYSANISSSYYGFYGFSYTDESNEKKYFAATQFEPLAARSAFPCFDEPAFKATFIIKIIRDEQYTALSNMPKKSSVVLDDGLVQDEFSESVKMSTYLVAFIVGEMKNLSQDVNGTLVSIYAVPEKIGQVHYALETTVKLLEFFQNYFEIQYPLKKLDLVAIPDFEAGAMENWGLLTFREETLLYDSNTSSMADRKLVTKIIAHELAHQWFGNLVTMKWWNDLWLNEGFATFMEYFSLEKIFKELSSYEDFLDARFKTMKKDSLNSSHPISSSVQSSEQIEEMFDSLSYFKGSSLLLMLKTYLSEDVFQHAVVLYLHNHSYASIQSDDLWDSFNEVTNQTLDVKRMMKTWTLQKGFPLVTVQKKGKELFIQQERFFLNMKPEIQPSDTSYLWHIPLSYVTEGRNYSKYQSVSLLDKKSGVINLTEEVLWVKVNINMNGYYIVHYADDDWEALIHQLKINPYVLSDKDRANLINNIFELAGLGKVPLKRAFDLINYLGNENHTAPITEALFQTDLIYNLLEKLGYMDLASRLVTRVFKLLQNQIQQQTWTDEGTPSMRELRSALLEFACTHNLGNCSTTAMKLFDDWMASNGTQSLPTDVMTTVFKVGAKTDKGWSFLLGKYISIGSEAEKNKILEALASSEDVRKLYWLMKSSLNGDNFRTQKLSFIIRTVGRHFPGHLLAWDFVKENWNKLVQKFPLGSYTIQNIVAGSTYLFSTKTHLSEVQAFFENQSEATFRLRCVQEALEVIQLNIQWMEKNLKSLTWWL
Summary of the method: (§1)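 Recombinant human enzymes made in baculovirus-infected Hi5 cells, kept in 10 mM HEPES pH 7, 100 mM NaCl, 10% glycerol. ERAP1 30 nM, ERAP2 6 nM or IRAP 6 nM with 50 μM substrate (L-AMC for ERAP1 and IRAP, R-AMC for ERAP2) and varied inhibitor. Fluorescence rise followed at ex 380/em 460; IC50 from fit of activity against inhibitor concentration.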

[2] = molecular target: T1, Leucyl-cystinyl aminopeptidase; test: Inhibition of human recombinant IRAP expressed in baculovirus infected cabbage looper ovary Hi5 cells using L-leucine-7-amido-4-methyl coumarin as substrate after 5 to 10 mins by fluorescence assay; design: species or system Female gonad, BTI-TN-5B1-4
[3] = molecular target: T2, Endoplasmic reticulum aminopeptidase 1 (Homo sapiens, UniProt Q9NZ08); test: Inhibition of human recombinant ERAP1 expressed in baculovirus infected […] using L-leucine-7-amido-4-methyl coumarin as substrate up to 100 uM after 5 to 10 mins by fluorescence assay; summary of the method: as §1
T2 sequence (Q9NZ08 whole entry): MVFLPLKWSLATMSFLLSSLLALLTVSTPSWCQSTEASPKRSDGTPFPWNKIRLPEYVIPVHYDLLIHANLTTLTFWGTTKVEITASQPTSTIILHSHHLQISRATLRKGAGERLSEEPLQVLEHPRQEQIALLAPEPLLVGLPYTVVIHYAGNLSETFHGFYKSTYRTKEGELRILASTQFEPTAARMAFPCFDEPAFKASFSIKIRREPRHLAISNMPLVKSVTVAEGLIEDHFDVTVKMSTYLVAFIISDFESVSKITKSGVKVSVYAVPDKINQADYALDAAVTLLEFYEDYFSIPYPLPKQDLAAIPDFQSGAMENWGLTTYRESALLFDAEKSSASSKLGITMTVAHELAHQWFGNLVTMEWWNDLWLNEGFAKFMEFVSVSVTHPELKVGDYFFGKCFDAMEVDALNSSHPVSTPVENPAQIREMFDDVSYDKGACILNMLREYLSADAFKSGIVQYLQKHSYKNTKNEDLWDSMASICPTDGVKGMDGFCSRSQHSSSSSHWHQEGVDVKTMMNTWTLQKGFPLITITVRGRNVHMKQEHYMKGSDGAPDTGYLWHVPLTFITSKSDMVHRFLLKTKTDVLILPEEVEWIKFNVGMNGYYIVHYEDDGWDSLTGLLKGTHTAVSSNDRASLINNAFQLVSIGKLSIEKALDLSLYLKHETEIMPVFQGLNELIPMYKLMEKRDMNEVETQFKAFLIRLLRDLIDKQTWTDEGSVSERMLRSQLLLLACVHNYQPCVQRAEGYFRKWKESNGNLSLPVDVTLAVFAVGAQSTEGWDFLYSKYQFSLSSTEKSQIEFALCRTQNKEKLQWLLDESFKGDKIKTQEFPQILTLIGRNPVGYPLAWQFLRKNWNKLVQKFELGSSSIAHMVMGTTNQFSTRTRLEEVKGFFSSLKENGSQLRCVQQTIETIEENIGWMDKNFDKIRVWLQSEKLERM

[4] = molecular target: T2, Endoplasmic reticulum aminopeptidase 1; test: Inhibition of human recombinant ERAP1 expressed in baculovirus infected Sf9 cells using L-leucine-7-amido-4-methyl coumarin as substrate after 5 to 10 mins by fluorescence assay
[5] = molecular target: T3, Endoplasmic reticulum aminopeptidase 2 (Homo sapiens, UniProt Q6P179); test: Inhibition of human recombinant ERAP2 expressed in baculovirus infected cabbage looper ovary Hi5 cells using L-arginyl-7-amido-4-methyl coumarin as substrate up to 100 uM after 5 to 10 mins by fluorescence assay; details: BTI-TN-5B1-4; summary of the method: as §1
T3 sequence (Q6P179 whole entry): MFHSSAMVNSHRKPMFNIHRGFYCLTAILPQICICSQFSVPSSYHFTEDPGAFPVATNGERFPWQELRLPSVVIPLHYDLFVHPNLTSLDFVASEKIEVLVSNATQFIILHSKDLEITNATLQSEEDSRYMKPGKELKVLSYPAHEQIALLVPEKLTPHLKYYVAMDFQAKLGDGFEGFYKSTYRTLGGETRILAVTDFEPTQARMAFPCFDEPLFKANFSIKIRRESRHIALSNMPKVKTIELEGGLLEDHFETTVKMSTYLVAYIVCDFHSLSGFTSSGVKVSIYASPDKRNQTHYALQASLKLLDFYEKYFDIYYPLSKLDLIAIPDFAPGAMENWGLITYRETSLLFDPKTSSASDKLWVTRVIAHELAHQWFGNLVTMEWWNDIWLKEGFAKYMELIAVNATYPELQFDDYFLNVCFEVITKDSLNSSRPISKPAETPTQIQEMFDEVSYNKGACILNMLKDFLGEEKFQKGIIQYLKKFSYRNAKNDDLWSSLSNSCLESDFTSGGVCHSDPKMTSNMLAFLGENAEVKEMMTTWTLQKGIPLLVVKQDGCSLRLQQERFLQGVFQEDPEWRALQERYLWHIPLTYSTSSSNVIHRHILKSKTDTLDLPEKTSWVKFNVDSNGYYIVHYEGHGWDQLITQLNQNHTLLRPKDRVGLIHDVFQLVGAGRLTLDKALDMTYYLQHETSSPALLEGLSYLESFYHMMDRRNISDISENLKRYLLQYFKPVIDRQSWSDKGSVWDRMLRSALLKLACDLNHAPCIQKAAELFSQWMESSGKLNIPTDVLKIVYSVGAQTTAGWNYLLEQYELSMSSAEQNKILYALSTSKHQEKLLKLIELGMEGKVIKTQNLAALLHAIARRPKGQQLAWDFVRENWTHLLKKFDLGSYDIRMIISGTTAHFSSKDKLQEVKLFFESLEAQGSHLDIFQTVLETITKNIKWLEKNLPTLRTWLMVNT

[6] = molecular target: T3, Endoplasmic reticulum aminopeptidase 2; test: Inhibition of human recombinant ERAP2 expressed in baculovirus infected cabbage looper ovary Hi5 cells using L-arginyl-7-amido-4-methyl coumarin as substrate after 5 to 10 mins by fluorescence assay; design: species or system Female gonad, BTI-TN-5B1-4
[7] = molecular target: T4, Endoplasmic reticulum aminopeptidase 1 (Mus musculus) (UniProt Q9EQH2); test: Inhibition of ERAP1 in mouse RAW264.7 cells assessed as reduction in interferon-gamma/LPS-induced phagocytosis after 24 hrs by fluorescent latex beads internalization assay; format: cell-based
T4 sequence (whole entry): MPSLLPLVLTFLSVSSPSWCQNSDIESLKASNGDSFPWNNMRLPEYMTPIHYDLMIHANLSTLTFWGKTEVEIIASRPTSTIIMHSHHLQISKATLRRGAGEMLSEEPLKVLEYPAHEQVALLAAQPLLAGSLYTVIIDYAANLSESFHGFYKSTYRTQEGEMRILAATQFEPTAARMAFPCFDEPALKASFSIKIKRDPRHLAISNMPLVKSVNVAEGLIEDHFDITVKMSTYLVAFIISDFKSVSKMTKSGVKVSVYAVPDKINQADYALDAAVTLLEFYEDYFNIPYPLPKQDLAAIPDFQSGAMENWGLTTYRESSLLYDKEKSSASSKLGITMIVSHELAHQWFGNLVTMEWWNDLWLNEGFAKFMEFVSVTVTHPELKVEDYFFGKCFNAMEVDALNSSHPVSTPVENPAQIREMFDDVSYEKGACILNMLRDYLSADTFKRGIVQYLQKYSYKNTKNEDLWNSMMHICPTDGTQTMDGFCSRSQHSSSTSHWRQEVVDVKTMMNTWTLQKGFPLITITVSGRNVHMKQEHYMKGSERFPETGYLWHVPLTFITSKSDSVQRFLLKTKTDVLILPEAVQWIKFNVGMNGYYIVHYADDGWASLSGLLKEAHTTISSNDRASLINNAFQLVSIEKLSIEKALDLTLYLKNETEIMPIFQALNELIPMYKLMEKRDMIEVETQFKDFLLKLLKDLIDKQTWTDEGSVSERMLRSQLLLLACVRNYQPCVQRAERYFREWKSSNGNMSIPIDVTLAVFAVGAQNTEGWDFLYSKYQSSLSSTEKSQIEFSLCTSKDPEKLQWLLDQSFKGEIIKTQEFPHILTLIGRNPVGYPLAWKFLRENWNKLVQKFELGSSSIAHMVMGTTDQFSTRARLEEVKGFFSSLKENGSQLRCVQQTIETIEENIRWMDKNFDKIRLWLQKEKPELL
Summary of the method: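 RAW264.7 cells in RPMI 1640/10% FBS, seeded 2×10^4/well for 24 h. Activated with IFN-γ (100 IU/mL) plus LPS (1 μg/mL) with or without inhibitor at various concentrations. FITC-IgG latex beads given in 1% FBS medium for 24 h at 37 °C. Uptake read as fluorescence (ex 485/em 535) after PBS washes; ED50 from curve fit.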

Compound: COC(=O)[C@H](CCCCN)NC(=O)c1ccc(N)c(NC(=O)[C@@H](N)CCCNC(=N)N)c1
inhibition [1]: inactive

Compound: CCCC[C@H](N)C(=O)Nc1cc(C(=O)N[C@H](C(=O)O)C(C)C)ccc1N
pIC50 [2]: < 4.00
inhibition [3]: inactive

Compound: COC(=O)[C@H](CCCCN)NC(=O)c1ccc(N)c(N)c1
pIC50 [4]: < 4.00
inhibition [5]: inactive

Compound: COC(=O)[C@H](CCCCN)NC(=O)c1ccc(N)c(NC(=O)[C@@H](N)COCc2ccccc2)c1
inhibition [3]: inactive
inhibition [5]: inactive
inhibition [1]: inactive

Compound: COC(=O)c1ccc(NC(=O)[C@@H](N)Cc2ccc(OCc3ccccc3)cc2)c(N)c1
inhibition [3]: inactive
inhibition [5]: inactive

Compound: COC(=O)c1ccc(NC(=O)[C@@H](N)CCCNC(=N)N)c(N)c1
inhibition [3]: inactive

Compound: COC(=O)c1ccc(NC(=O)[C@@H](N)Cc2ccc(O)cc2)c(N)c1
inhibition [3]: inactive

Compound: Nc1cc(C(=O)N[C@@H](Cc2c[nH]c3ccccc23)C(=O)OCc2ccccc2)ccc1NC(=O)[C@@H](N)CCc1ccc(OCc2ccccc2)cc1
inhibition [3]: inactive

Compound: COC(=O)c1ccc(NC(=O)[C@@H](N)CCc2ccccc2)c(N)c1
pIC50 [4]: < 4.00

Compound: CCCC[C@H](N)C(=O)Nc1cc(C(=O)N[C@@H](Cc2ccc(O)cc2)C(=O)OC)ccc1N
pIC50 [4]: < 4.00

Compound: CC(C)[C@H](NC(=O)c1ccc(N)c(NC(=O)[C@@H](N)Cc2ccc(O)cc2)c1)C(=O)O
inhibition [3]: inactive
pIC50 [6]: < 4.00

Compound: Nc1ccc(C(=O)N[C@@H](Cc2c[nH]c3ccccc23)C(=O)O)cc1NC(=O)[C@@H](N)CCc1ccc(O)cc1
pIC50 [6]: < 4.00

Compound: COC(=O)c1ccc(N)c(NC(=O)[C@@H](N)CCCNC(=N)N)c1
inhibition [3]: inactive

Compound: NCCCC[C@H](NC(=O)c1ccc(N)c(NC(=O)[C@@H](N)Cc2ccc(O)cc2)c1)C(=O)O
inhibition [3]: inactive

Compound: COC(=O)[C@H](CCCCN)NC(=O)c1ccc(NC(=O)[C@@H](N)CCc2ccccc2)c(N)c1
inhibition [3]: inactive
inhibition [5]: inactive

Compound: CC(C)[C@H](NC(=O)c1ccc(NC(=O)[C@@H](N)CCc2ccccc2)c(N)c1)C(=O)OCc1ccccc1
inhibition [3]: inactive
pIC50 [6]: < 4.00

Compound: CCCC[C@H](N)C(=O)Nc1ccc(C(=O)N[C@@H](CCCCN)C(=O)OC)cc1N
inhibition [3]: inactive

Compound: Nc1ccc(C(=O)N[C@@H](Cc2c[nH]c3ccccc23)C(=O)OCc2ccccc2)cc1N
inhibition [3]: inactive
pIC50 [6]: < 4.00

Compound: COC(=O)c1ccc(NC(=O)[C@@H](N)CC(C)C)c(N)c1
inhibition [3]: inactive
pIC50 [6]: < 4.00
inhibition [1]: inactive

Compound: COC(=O)c1ccc(N)c(NC(=O)[C@@H](N)CCc2ccc(OCc3ccccc3)cc2)c1
inhibition [3]: inactive
inhibition [5]: inactive

Compound: CC(C)[C@H](NC(=O)c1ccc(N)c(NC(=O)[C@@H](N)Cc2ccc(O)cc2)c1)C(=O)OCc1ccccc1
inhibition [3]: inactive

Compound: COC(=O)[C@H](CCCCN)NC(=O)c1ccc(NC(=O)[C@@H](N)Cc2ccc(O)cc2)c(N)c1
pIC50 [4]: < 4.00
pIC50 [6]: < 4.00

Compound: COC(=O)[C@@H](NC(=O)c1ccc(N)c(NC(=O)[C@@H](N)Cc2ccc(O)cc2)c1)[C@@H](C)O
pIC50 [4]: < 4.00

Compound: Nc1ccc(C(=O)O)cc1NC(=O)[C@@H](N)Cc1ccc(O)cc1
pIC50 [4]: < 4.00

Compound: COC(=O)[C@H](Cc1ccc(O)cc1)NC(=O)c1ccc(N)c(NC(=O)[C@@H](N)Cc2ccc(O)cc2)c1
pIC50 [4]: 3.96

Compound: NCCCC[C@H](NC(=O)c1ccc(N)c(NC(=O)[C@@H](N)Cc2ccccc2)c1)C(=O)O
inhibition [3]: inactive

Compound: COC(=O)[C@H](CCCCN)NC(=O)c1ccc(N)c(NC(=O)[C@@H](N)CCc2ccc(O)cc2)c1
pIC50 [4]: < 4.00

Compound: COC(=O)c1ccc(N)c(NC(=O)[C@@H](N)Cc2ccc(OCc3ccccc3)cc2)c1
inhibition [3]: inactive
inhibition [5]: inactive

Compound: COC(=O)c1ccc(N)c(NC(=O)[C@@H](N)CC(C)C)c1
inhibition [3]: inactive
inhibition [5]: inactive
inhibition [1]: inactive

Compound: CCCC[C@H](N)C(=O)Nc1ccc(C(=O)N[C@H](C(=O)OCc2ccccc2)C(C)C)cc1N
pIC50 [4]: < 4.00

Compound: COC(=O)[C@H](CCCCN)NC(=O)c1ccc(NC(=O)[C@@H](N)CCCNC(=N)N)c(N)c1
inhibition [3]: inactive

Compound: COC(=O)c1ccc(N)c(NC(=O)[C@@H](N)Cc2ccc(O)cc2)c1
inhibition [3]: inactive
pIC50 [6]: < 4.00

Compound: COC(=O)c1ccc(N)c(NC(=O)[C@@H](N)CCc2ccc(O)cc2)c1
pIC50 [4]: < 4.00
inhibition [5]: inactive

Second part, the compound after the results:

pIC50 [4]: < 4.00
Compound: COC(=O)[C@H](CCCCN)NC(=O)c1ccc(N)c(NC(=O)[C@@H](N)CCc2ccc(OCc3ccccc3)cc2)c1

inhibition [3]: inactive
inhibition [5]: inactive
inhibition [1]: inactive
Compound: CC(C)C[C@H](N)C(=O)Nc1cc(C(=O)O)ccc1N

pIC50 [4]: < 4.00
pIC50 [6]: < 4.00
ED50 [7]: inactive
Compound: CCCC[C@H](N)C(=O)Nc1cc(C(=O)N[C@H](C(=O)OCc2ccccc2)C(C)C)ccc1N

inhibition [3]: inactive
pIC50 [6]: < 4.00
Compound: N=C(N)NCCC[C@H](N)C(=O)Nc1cc(C(=O)O)ccc1N

inhibition [3]: inactive
inhibition [5]: inactive
Compound: COC(=O)[C@H](Cc1ccc(O)cc1)NC(=O)c1ccc(N)c(N)c1

inhibition [3]: inactive
inhibition [1]: inactive
Compound: COC(=O)[C@H](CCCCN)NC(=O)c1ccc(N)c(NC(=O)[C@@H](N)CC(C)C)c1

inhibition [5]: inactive
Compound: COC(=O)[C@H](CCCNC(=N)N)NC(=O)c1ccc(N)c(N)c1

pIC50 [4]: < 4.00
pIC50 [6]: < 4.00
Compound: Nc1ccc(C(=O)N[C@@H](Cc2c[nH]c3ccccc23)C(=O)OCc2ccccc2)cc1NC(=O)[C@@H](N)CCc1ccc(OCc2ccccc2)cc1

inhibition [3]: inactive
inhibition [5]: inactive
inhibition [1]: inactive
Compound: COC(=O)[C@H](CCCN)NC(=O)c1ccc(N)c(NC(=O)[C@@H](N)CCc2ccccc2)c1

pIC50 [6]: 4.40
Compound: Nc1ccc(C(=O)N[C@@H](Cc2c[nH]c3ccccc23)C(=O)O)cc1NC(=O)[C@@H](N)Cc1ccc(O)cc1

pIC50 [2]: < 4.00
Compound: CCCC[C@H](N)C(=O)Nc1cc(C(=O)N[C@@H](CCCCN)C(=O)OC)ccc1N

pIC50 [4]: < 4.00
Compound: CCCC[C@H](N)C(=O)Nc1cc(C(=O)OC)ccc1N

inhibition [3]: inactive
inhibition [5]: inactive
Compound: Nc1ccc(C(=O)O)cc1NC(=O)[C@@H](N)Cc1ccc(OCc2ccccc2)cc1

inhibition [3]: inactive
Compound: COC(=O)[C@H](Cc1ccc(O)cc1)NC(=O)c1ccc(NC(=O)[C@@H](N)Cc2ccc(OCc3ccccc3)cc2)c(N)c1

inhibition [3]: inactive
Compound: CCCC[C@H](N)C(=O)Nc1ccc(C(=O)OC)cc1N

inhibition [3]: inactive
Compound: CC(C)[C@H](NC(=O)c1ccc(N)c(NC(=O)[C@@H](N)CCCNC(=N)N)c1)C(=O)O

ED50 [7]: 0.97 µM
inhibition [7]: Dose-dependent effect
Compound: COC(=O)[C@H](CCCCN)NC(=O)c1ccc(N)c(NC(=O)[C@@H](N)CCc2ccccc2)c1

pIC50 [4]: < 4.00
Compound: Nc1ccc(C(=O)N[C@@H](Cc2c[nH]c3ccccc23)C(=O)O)cc1N

ED50 [7]: 3 µM
inhibition [7]: Dose-dependent effect
Compound: COC(=O)[C@H](Cc1ccc(O)cc1)NC(=O)c1ccc(N)c(NC(=O)[C@@H](N)CCCNC(=N)N)c1

inhibition [3]: inactive
pIC50 [6]: < 4.00
Compound: CC(C)[C@H](NC(=O)c1ccc(NC(=O)[C@@H](N)CCc2ccccc2)c(N)c1)C(=O)O

Reference: ChEMBL document CHEMBL3414429, “3,4-diaminobenzoic acid derivatives as inhibitors of the oxytocinase subfamily of M1 aminopeptidases with immune-regulating properties” (J Med Chem, 2015)
